Columns and labels:
Mus musculus [1] = experiment: Analgesic activity in po dosed mouse by hot plate test; type: functional
Summary of the method: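 Mouse hot-plate antinociception after oral dosing, ten mice per dose. ED50 with 95% confidence limits by computerized Litchfield–Wilcoxon method.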

Rattus norvegicus = experiment: Toxicity in ip dosed Wistar rat assessed as tachycardia; type: organism-based; conditions: in vivo
Summary of the method: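 Conscious rats on a warming plate, with rectal temperature kept below 39 °C. Heart rate taken from tail pulse sound (piezo contact microphone, tachograph). Agents given ip in absolute ethanol or distilled water according to solubility. Maximum heart-rate increase plotted against log dose. ED50 with 95% confidence limits by computerized Litchfield–Wilcoxon. Five, six or twelve rats per dose depending on compound.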

Mus musculus [2] = experiment: Analgesic activity in po dosed mouse by anti-writhing test; type: functional
Summary of the method: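 Mouse antiwrithing test after oral dosing, five mice per dose. ED50 (half-maximal effect dose) with 95% confidence limits by computerized modification of Litchfield–Wilcoxon.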

| Compound | ED50 (Mus musculus [1]) | Activity (Rattus norvegicus) | ED50 (Rattus norvegicus) | ED50 (Mus musculus [2]) |
| --- | --- | --- | --- | --- |
| CCCCCC(C)C(C)c1cc(O)c2c(c1)OC(C)(C)C1=C2CC(C)CC1 (mixture of isomers) | 9.3 mg/kg | Dose-dependent effect | 0.31 mg/kg | 3 mg/kg |
| CCCCCc1cc(O)c2c(c1)OC(C)(C)[C@@H]1CCC(C)=C[C@@H]21 [DRONABINOL] | > 100 mg/kg | Dose-dependent effect | 0.062 mg/kg | 43 mg/kg |
| C#CCN1CCC2=C(C1)c1c(O)cc(C(C)C(C)CCCCC)cc1OC2(C)C (stereo unspecified) | 7.7 mg/kg | Dose-dependent effect | 0.061 mg/kg | 4.3 mg/kg |
| CCCCCC(C)C(C)c1cc(OC(=O)CCCN2CCCCC2)c2c(c1)OC(C)(C)C1=C2CC(C)CC1.Cl (stereo unspecified) | 15 mg/kg | Dose-dependent effect | 1.92 mg/kg | 25.9 mg/kg |
| C#CCN1CCC2=C(C1)c1c(OC(=O)CCCN3CCCCC3)cc(C(C)C(C)CCCCC)cc1OC2(C)C.Cl (stereo unspecified) [NABITAN HYDROCHLORIDE] | 5.3 mg/kg | Dose-dependent effect | 0.11 mg/kg | 12 mg/kg |
| C#CCN1CCC2=C(C1)c1c(OC(=O)C(C)CCN3CCCCC3C)cc(C(C)C(C)CCCCC)cc1OC2(C)C.Cl (stereo unspecified) | 3.8 mg/kg | Dose-dependent effect | 0.53 mg/kg | 7.3 mg/kg |
| Br.CCCCCc1cc(OC(=O)CCCN2CCOCC2)c2c(c1)OC(C)(C)[C@@H]1CCC(C)=C[C@@H]21 | 168 mg/kg | Dose-dependent effect | 0.092 mg/kg | > 40 mg/kg |
| Br.CCCCCC(C)C(C)c1cc(OC(=O)CCCN2CCOCC2)c2c(c1)OC(C)(C)C1=C2CC(C)CC1 (stereo unspecified) | 0.5 mg/kg | Dose-dependent effect | 2.13 mg/kg | 2.3 mg/kg |
| C#CCN1CCC2=C(C1)c1c(OC(=O)C(C)CCN3CCCCC3)cc(C(C)C(C)CCCCC)cc1OC2(C)C.Cl (stereo unspecified) | 4.6 mg/kg | Dose-dependent effect | 0.4 mg/kg | 12.2 mg/kg |

From ChEMBL document CHEMBL3243963, “Drugs derived from cannabinoids. 7. Tachycardia and analgesia structure-activity relationships in delta9-tetrahydrocannabinol and some synthetic analogues” (J Med Chem, 1978)
